Test results: the M2OR odorant receptor database
Substitutions are numbered along the chain they refer to.

Columns and labels:
Details in all cases: stereoisomer not certain
OR9A4 (Homo sapiens) = molecular target: T1, OR9A4 (Homo sapiens) (UniProt Q8NGU2)
T1 sequence (whole entry): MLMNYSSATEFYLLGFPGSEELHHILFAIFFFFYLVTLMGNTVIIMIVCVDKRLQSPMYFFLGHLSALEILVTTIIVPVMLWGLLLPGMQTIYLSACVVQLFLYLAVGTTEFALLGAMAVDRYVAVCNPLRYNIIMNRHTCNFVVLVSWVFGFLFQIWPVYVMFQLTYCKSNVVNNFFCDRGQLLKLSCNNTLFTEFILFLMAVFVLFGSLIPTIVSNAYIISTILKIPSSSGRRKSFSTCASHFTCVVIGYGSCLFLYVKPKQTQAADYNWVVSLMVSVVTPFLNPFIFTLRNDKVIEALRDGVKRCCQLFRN
How it was run: (§1)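 Each receptor–molecule pair is labelled responsive or non-responsive (inactive) according to whether the original authors judged the measured signal statistically different from baseline. The data were taken from the main text and supplementary material of published papers and checked for typos and inconsistencies. Assay methods differed by source, with transient luciferase assays in mammalian cell lines being common.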

OR9G1 (Homo sapiens) = molecular target: T2, OR9G1 (Homo sapiens) (UniProt Q8NH87)
T2 sequence (whole entry): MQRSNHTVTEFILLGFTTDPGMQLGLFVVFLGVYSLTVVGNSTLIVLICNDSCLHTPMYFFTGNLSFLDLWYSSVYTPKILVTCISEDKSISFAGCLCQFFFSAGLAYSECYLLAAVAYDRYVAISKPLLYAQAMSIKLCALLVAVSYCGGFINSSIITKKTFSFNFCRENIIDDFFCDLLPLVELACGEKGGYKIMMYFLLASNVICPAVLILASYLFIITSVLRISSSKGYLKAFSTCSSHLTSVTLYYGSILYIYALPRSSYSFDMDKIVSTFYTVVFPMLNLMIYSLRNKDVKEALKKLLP
How it was run: as §1

OR9G4 (Homo sapiens) = molecular target: T3, OR9G4 (Homo sapiens) (UniProt Q8NGQ1)
T3 sequence (whole entry): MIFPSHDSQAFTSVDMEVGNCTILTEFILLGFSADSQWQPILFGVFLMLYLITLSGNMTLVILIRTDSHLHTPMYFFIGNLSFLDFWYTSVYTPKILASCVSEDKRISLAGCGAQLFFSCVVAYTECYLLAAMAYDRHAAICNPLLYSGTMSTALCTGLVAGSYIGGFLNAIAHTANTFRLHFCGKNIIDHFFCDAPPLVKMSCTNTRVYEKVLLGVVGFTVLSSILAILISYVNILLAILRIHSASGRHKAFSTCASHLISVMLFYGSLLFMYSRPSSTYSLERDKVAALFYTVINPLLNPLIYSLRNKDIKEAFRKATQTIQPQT
How it was run: as §1

OR9G4 H6Y N206D V222A = tested on: T4, OR9G4 H6Y N206D V222A
T4 sequence (whole entry): T3 sequence (whole entry) with H6Y, N206D, V222A
How it was run: as §1

OR9G4 N206D V222A = tested on: T5, OR9G4 N206D V222A
T5 sequence (whole entry): T3 sequence (whole entry) with N206D, V222A
How it was run: as §1

OR9G9 = tested on: T6, OR9G9
T6 sequence (whole entry): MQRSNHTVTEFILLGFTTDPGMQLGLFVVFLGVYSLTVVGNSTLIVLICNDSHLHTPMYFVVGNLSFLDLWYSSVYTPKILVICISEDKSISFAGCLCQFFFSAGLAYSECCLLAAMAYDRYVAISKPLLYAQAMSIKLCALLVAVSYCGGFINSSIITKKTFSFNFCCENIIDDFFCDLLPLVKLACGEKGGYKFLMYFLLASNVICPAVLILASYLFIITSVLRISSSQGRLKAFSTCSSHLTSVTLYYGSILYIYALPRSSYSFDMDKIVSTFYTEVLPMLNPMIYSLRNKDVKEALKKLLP
How it was run: as §1

OR9I1 (Homo sapiens) = molecular target: T7, OR9I1 (Homo sapiens) (UniProt Q8NGQ6)
T7 sequence (whole entry): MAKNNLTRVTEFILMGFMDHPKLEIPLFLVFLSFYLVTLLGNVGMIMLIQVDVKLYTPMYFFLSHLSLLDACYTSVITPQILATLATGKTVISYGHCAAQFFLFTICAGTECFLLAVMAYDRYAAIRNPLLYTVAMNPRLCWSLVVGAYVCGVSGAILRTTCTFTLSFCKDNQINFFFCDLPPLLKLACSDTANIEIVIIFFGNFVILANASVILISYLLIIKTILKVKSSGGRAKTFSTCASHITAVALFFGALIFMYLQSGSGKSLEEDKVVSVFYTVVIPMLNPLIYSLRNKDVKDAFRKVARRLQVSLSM
How it was run: as §1

OR9K2 (Homo sapiens) = molecular target: T8, OR9K2 (Homo sapiens) (UniProt Q8NGE7)
T8 sequence (whole entry): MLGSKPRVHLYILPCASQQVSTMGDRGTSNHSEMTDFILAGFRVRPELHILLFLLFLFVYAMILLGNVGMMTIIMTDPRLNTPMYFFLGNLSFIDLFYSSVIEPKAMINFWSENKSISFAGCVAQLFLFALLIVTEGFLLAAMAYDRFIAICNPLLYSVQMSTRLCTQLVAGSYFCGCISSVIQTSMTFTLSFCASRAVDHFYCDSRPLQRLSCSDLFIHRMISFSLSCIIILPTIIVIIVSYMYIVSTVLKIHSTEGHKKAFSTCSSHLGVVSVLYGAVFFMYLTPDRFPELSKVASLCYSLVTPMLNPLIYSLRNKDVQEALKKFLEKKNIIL
How it was run: as §1

OR9K2 R207H = tested on: T9, OR9K2 R207H
T9 sequence (whole entry): T8 sequence (whole entry) with R207H
How it was run: as §1

OR9Q1 (Homo sapiens) = molecular target: T10, OR9Q1 (Homo sapiens) (UniProt Q8NGQ5)
T10 sequence (whole entry): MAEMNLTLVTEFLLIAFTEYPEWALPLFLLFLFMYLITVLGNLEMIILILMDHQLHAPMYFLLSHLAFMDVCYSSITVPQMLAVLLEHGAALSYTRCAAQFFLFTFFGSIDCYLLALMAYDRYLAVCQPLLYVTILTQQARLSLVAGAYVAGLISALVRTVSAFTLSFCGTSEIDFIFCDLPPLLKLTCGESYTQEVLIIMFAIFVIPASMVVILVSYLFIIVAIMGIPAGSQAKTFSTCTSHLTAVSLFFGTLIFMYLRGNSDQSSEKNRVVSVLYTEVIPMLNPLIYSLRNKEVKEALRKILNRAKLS
How it was run: as §1

OR9Q1 A83T = tested on: T11, OR9Q1 A83T
T11 sequence (whole entry): T10 sequence (whole entry) with A83T
How it was run: as §1

OR9Q2 (Homo sapiens) = molecular target: T12, OR9Q2 (Homo sapiens) (UniProt Q8NGE9)
T12 sequence (whole entry): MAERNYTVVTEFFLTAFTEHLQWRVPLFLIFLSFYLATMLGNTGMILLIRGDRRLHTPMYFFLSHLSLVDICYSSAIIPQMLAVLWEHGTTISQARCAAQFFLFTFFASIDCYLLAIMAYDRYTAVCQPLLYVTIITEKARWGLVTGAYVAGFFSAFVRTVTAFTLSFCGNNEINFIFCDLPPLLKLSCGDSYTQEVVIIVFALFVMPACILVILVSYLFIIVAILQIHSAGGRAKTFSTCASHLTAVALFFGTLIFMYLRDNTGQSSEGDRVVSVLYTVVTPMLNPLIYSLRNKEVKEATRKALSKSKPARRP
How it was run: as §1

OR9Q2 C179R = tested on: T13, OR9Q2 C179R
T13 sequence (whole entry): T12 sequence (whole entry) with C179R
How it was run: as §1

OR9G9 (Homo sapiens) = molecular target: T14, OR9G9 (Homo sapiens) (UniProt P0C7N8)
T14 sequence (whole entry): T6 sequence (whole entry) with G193C
How it was run: as §1

Or10j5 (Mus musculus) = molecular target: T15, Or10j5 (Mus musculus) (UniProt Q62007)
T15 sequence (whole entry): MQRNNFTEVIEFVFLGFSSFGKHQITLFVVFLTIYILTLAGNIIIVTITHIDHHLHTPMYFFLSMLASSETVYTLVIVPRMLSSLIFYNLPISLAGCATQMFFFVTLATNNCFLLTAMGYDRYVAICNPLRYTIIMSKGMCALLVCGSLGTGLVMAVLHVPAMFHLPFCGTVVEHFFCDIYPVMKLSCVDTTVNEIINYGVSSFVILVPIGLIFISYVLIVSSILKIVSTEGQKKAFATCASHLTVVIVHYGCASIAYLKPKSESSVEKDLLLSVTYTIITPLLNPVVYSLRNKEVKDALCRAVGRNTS
How it was run: as §1

Or1m1 (Mus musculus) = molecular target: T16, Or1m1 (Mus musculus) (UniProt Q8VFM9)
T16 sequence (whole entry): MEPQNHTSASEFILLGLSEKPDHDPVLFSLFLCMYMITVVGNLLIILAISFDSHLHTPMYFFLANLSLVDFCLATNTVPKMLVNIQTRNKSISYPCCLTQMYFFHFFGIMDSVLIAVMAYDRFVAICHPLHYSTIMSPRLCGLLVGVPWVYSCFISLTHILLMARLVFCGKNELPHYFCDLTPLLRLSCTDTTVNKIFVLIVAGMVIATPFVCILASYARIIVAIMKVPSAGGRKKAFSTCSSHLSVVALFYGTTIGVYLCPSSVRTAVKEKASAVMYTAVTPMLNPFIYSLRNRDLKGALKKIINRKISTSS
How it was run: as §1

Or2c1 (Mus musculus) = molecular target: T17, Or2c1 (Mus musculus) (UniProt P23275)
T17 sequence (whole entry): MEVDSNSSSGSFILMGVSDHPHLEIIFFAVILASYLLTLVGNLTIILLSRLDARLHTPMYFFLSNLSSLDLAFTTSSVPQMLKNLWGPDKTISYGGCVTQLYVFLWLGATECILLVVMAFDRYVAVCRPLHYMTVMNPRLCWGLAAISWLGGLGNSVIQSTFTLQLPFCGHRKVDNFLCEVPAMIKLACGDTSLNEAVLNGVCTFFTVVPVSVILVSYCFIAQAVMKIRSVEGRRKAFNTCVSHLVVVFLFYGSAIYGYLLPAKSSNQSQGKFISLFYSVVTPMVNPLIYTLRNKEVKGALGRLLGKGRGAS
How it was run: as §1

Or5ar1 (Mus musculus) = molecular target: T18, Or5ar1 (Mus musculus) (UniProt Q8VGS3)
T18 sequence (whole entry): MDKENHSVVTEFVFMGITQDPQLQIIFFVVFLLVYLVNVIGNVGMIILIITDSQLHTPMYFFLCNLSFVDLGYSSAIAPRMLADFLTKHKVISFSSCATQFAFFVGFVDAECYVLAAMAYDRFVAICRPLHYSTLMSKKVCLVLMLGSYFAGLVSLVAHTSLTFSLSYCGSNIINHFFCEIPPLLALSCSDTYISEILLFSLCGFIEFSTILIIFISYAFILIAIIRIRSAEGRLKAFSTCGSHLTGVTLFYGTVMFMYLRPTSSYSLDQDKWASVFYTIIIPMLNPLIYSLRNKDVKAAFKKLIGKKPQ
How it was run: as §1

Measured: odorant receptor agonist call;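 further: active if original authors judged signal statistically different from baseline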

CC1=C(O)C(=O)C(C)O1 (stereo not given)
not listed: OR9G9 (Homo sapiens) | Or10j5 (Mus musculus) | Or1m1 (Mus musculus) | Or2c1 (Mus musculus) | Or5ar1 (Mus musculus)
inactive: all other assays above

CCC(S)C(C)CO (stereo not given)
inactive: OR9A4 (Homo sapiens) | OR9G1 (Homo sapiens) | OR9G4 (Homo sapiens) | OR9G9 (Homo sapiens) | OR9I1 (Homo sapiens) | OR9K2 (Homo sapiens) | OR9Q1 (Homo sapiens) | OR9Q2 (Homo sapiens)

CCCC(S)CCOC(C)=O (stereo not given)
not listed: OR9G9 (Homo sapiens) | Or10j5 (Mus musculus) | Or1m1 (Mus musculus) | Or2c1 (Mus musculus) | Or5ar1 (Mus musculus)
inactive: all other assays above

CCCCCCCO
inactive: Or10j5 (Mus musculus) | Or1m1 (Mus musculus) | Or2c1 (Mus musculus) | Or5ar1 (Mus musculus)

O=C([O-])CCCCCCC(=O)[O-].[H+].[H+]
inactive: Or10j5 (Mus musculus) | Or1m1 (Mus musculus) | Or5ar1 (Mus musculus)

O=C([O-])CCCCC(=O)[O-].[H+].[H+]
inactive: Or10j5 (Mus musculus)

CCCCCCCCCCCC=O
inactive: Or10j5 (Mus musculus)

O=C([O-])CCCCCCCC(=O)[O-].[H+].[H+]
inactive: Or10j5 (Mus musculus) | Or1m1 (Mus musculus) | Or5ar1 (Mus musculus)

CCCCCCCCCO
inactive: Or10j5 (Mus musculus) | Or1m1 (Mus musculus) | Or2c1 (Mus musculus) | Or5ar1 (Mus musculus)
